Experimental data as given in ChEMBL document CHEMBL1137132, “The synthesis and SAR of 2-arylsulfanyl-phenyl piperazinyl acetic acids as glyT-1 inhibitors” (Bioorg Med Chem Lett, 2004).

test system: Rattus norvegicus; test: Compound tested for increase in levels of glycine in the ventral hippocampus at a dose of 4.6 mg/kg after 60 min of s.c. administration; type: functional; settings: not given
How it was run: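 In vivo microdialysis in freely moving rats, ventral hippocampus. Compound given subcutaneously. Extracellular glycine measured, with mean basal pre-injection values normalised to 100%; n is the number of animals.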

Q: For COc1ccc(Sc2ccc(Cl)cc2N2CCN(CC(=O)O)[C@H](C)C2)cc1, which Increase is on record?
A: 140%

test system: not listed separately; test: Plasma clearance in rat; type: ADME, organism-based; settings: not given

Q: With COc1ccc(Sc2ccc(Cl)cc2N2CCN(CC(=O)O)[C@H](C)C2)cc1 as the compound, how does the clearance read?
A: 6.67 mL/min/kg

test system: not listed separately; test: Half-life in rat; type: ADME; settings: in vivo

Q: With COc1ccc(Sc2ccc(Cl)cc2N2CCN(CC(=O)O)[C@H](C)C2)cc1 as the compound, how does the half-life read?
A: 240 min

test system: not listed separately; test: Oral bioavailability in rat; type: ADME, organism-based; settings: in vivo
How it was run: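 Rat pharmacokinetics, oral dosing as a solution.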

Q: For COc1ccc(Sc2ccc(Cl)cc2N2CCN(CC(=O)O)[C@H](C)C2)cc1, which bioavailability is on record?
A: 100%

molecular target: T1, Sodium- and chloride-dependent glycine transporter 1 (Homo sapiens, UniProt P48067); test: Inhibition of uptake of [3H]-glycine into cells transfected with human GlyT-1b transporter; settings: not given
T1 sequence (P48067 whole entry): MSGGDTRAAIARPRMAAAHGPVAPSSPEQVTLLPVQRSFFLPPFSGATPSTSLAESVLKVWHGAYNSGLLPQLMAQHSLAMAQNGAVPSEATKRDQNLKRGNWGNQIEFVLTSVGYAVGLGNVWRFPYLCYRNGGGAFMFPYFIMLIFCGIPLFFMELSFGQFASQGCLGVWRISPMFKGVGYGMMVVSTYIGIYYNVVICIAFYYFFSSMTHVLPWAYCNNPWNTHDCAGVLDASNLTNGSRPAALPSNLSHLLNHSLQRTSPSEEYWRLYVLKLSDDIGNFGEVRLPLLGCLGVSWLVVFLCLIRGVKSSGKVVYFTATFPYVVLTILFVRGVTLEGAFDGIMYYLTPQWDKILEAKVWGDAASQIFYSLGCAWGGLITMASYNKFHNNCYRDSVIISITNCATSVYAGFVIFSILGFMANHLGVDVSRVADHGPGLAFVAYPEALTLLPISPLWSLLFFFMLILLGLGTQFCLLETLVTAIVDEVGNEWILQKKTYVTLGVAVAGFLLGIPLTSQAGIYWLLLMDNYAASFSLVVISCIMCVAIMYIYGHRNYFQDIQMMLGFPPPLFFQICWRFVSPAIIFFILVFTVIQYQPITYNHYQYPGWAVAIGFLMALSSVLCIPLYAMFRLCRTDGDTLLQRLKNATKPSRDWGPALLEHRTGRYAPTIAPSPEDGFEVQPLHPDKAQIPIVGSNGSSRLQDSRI

Q: Which IC50 does the source give for COc1ccc(Sc2ccc(C)cc2N2CCN(CC(=O)O)C(C)C2)cc1 (stereo not drawn) here?
A: 1600 nM

Q: Which IC50 does the source give for COc1ccc(Sc2ccccc2N2CCN(CC(=O)O)CC2)cc1 here?
A: > 10000 nM

Q: For COc1ccc(Sc2ccccc2N2CC(C)N(CC(=O)O)CC2C)cc1 (stereo not drawn), which IC50 is on record?
A: 580 nM

Q: With COc1ccc(Sc2ccccc2N2C[C@@H](C)N(CC(=O)O)C[C@@H]2C)cc1 as the compound, how does the IC50 read?
A: 160 nM

Q: For COc1ccc(Sc2ccccc2N2CCN(CC(=O)O)C(C)C2)cc1 (stereo not drawn), which IC50 is on record?
A: 1700 nM

Q: With COc1ccc(Sc2ccccc2N2C[C@@H](C)N(CC(=O)O)C[C@H]2C)cc1 as the compound, how does the IC50 read?
A: 16000 nM

Q: For CN(CC[C@@H](Oc1ccc(C(F)(F)F)cc1)c1ccccc1)CC(=O)O, which IC50 is on record?
A: 320 nM

Q: With COc1ccc(Sc2ccccc2N2CCN(CC(=O)O)C(C)(C)C2)cc1 as the compound, how does the IC50 read?
A: 1500 nM

Q: With CC1CN(c2ccccc2Sc2ccc(O)cc2)C(C)CN1CC(=O)O (stereo not drawn) as the compound, how does the IC50 read?
A: 3600 nM

Q: With COc1ccc(Sc2ccc(OC)cc2N2CC(C)N(CC(=O)O)CC2C)cc1 (stereo not drawn) as the compound, how does the IC50 read?
A: > 50000 nM

Q: For COc1ccc(Sc2ccccc2N2C[C@H](C)N(CC(=O)O)C[C@H]2C)cc1, which IC50 is on record?
A: 53000 nM

Q: With CC(=O)Nc1ccc(Sc2ccccc2N2CC(C)N(CC(=O)O)CC2C)cc1 (stereo not drawn) as the compound, how does the IC50 read?
A: 22000 nM

Q: Which IC50 does the source give for COc1ccc(Sc2ccccc2N2CCN(CC(=O)O)CC2C)cc1 (stereo not drawn) here?
A: > 10000 nM

Q: Which IC50 does the source give for COc1ccc(Sc2ccc(OC)cc2N2CCN(CC(=O)O)C(C)C2)cc1 (stereo not drawn) here?
A: 4600 nM

Q: Which IC50 does the source give for CC1CN(c2ccccc2Sc2ccc(Cl)cc2)C(C)CN1CC(=O)O (stereo not drawn) here?
A: 360 nM

Q: With COc1ccc(Sc2ccc(Cl)cc2N2CC(C)N(CC(=O)O)CC2C)cc1 (stereo not drawn) as the compound, how does the IC50 read?
A: 1700 nM

Q: Which IC50 does the source give for COc1ccc(Sc2ccc(Cl)cc2N2CCN(CC(=O)O)C(C)C2)cc1 (stereo not drawn) here?
A: 290 nM

Q: For CC1CN(c2ccccc2Sc2ccc(F)cc2)C(C)CN1CC(=O)O (stereo not drawn), which IC50 is on record?
A: 1900 nM

Q: For CC1CN(c2ccccc2Sc2ccc(-c3ccccc3)cc2)C(C)CN1CC(=O)O (stereo not drawn), which IC50 is on record?
A: > 10000 nM

Q: For COc1ccc(Sc2ccc(Cl)cc2N2CCN(CC(=O)O)[C@@H](C)C2)cc1, which IC50 is on record?
A: 1400 nM

Q: Which IC50 does the source give for COc1ccc(Sc2ccccc2N2C[C@H](C)N(CC(=O)O)C[C@@H]2C)cc1 here?
A: 18000 nM

Q: For Cc1ccc(Sc2ccccc2N2CC(C)N(CC(=O)O)CC2C)cc1 (stereo not drawn), which IC50 is on record?
A: 550 nM

Q: Which IC50 does the source give for COc1ccc(Sc2ccc(Cl)cc2N2CCN(CC(=O)O)[C@H](C)C2)cc1 here?
A: 150 nM

Q: With CC1CN(c2ccccc2Sc2ccccc2)C(C)CN1CC(=O)O (stereo not drawn) as the compound, how does the IC50 read?
A: 2900 nM
